Results as given in ChEMBL document CHEMBL1127424, “7-azetidinylquinolones as antibacterial agents. 2. Synthesis and biological activity of 7-(2,3-disubstituted-1-azetidinyl)-4-oxoquinoline- and -1,8-naphthyridine-3-carboxylic acids. Properties and structure-activity relationships of quinolones with an azetidine moiety” (J Med Chem, 1994).
Converted amounts (≈) assume the structure as drawn.

Assays:
[1] = Measured ionization constant (pKa); assay type: physicochemical; conditions: read-out: pKa1
How it was run: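 Spectrophotometric titration at 20 ± 1 °C, 0.1 M ionic strength, pH varied with H2SO4 or NaOH made up in the compound stock. Absorbance followed at compound-specific wavelengths chosen from 200–400 nm scans. pKa1 and pKa2 taken as the inflection points of the two-step absorbance vs pH curve.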

[2] = AUC (0-4 hr) ug/ml/h; assay type: ADME, cell-free; set-up: time < 4 hr; concentration or dose not given beside the values; conditions: plasma
How it was run: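 Mice dosed once orally at 50 mg/kg; blood taken from groups of six mice at 0.5, 1, 2 and 4 h. Serum drug assayed by disk agar diffusion bioassay (Bacillus subtilis ATCC 6633 on Seed Agar, 37 °C, 18 h), giving total activity.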

[3] = HPLC capacity factor (k'); assay type: ADME
How it was run: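 Ion-pair reversed-phase HPLC on ODS-2 (10 μm) at 45 °C. Mobile phase: 10 mM sodium heptanesulfonate plus 50 mM KH2PO4 (pH 3.5)–methanol 45:55, 1 mL/min. Samples at 100 μg/mL in DMF, injected in duplicate, UV 280 nm. k' = (tR − t0)/t0.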

[4] = Solubility (buffer pH 7.4); assay type: physicochemical; conditions: read-out: S
How it was run: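 Excess solid shaken in 0.05 M phosphate buffer pH 7.4 for 24 h at 25 °C. Suspension filtered through 0.22 μm, discarding the first portion. Filtrate diluted in 0.1 N HCl or 0.1 N NaOH and read by UV at the compound's absorbance maximum.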

[5] = test system: Bacillus cereus; experiment: In vitro minimum inhibitory concentration for Bacillus cereus ATCC 11778; assay type: functional
How it was run: (§1)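 Serial 2-fold agar dilution in Mueller Hinton medium, run alongside a reference quinolone. Inoculum adjusted to 10⁸ cfu/mL; compound range 0.007–16 μg/mL.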

[6] = test system: Bacillus subtilis; experiment: In vitro minimum inhibitory concentration for Bacillus subtilis ATCC 6633; assay type: functional; how it was run: as §1
[7] = test system: Escherichia coli; experiment: In vitro minimum inhibitory concentration for Escherichia coli ATCC 10799; assay type: functional; how it was run: as §1
[8] = test system: Enterobacter cloacae; experiment: In vitro minimum inhibitory concentration for Enterobacter cloacae ATCC 23355; assay type: functional
[9] = test system: Klebsiella pneumoniae; experiment: In vitro minimum inhibitory concentration to inhibit Klebsiella pneumoniae ATCC 10031; assay type: functional; how it was run: as §1
[10] = test system: Morganella morganii; experiment: In vitro minimum inhibitory concentration for Morganella morganii ATCC 8019; assay type: functional; how it was run: as §1
[11] = test system: Proteus vulgaris; experiment: In vitro minimum inhibitory concentration for Proteus vulgaris ATCC 8427; assay type: functional; how it was run: as §1
[12] = test system: Staphylococcus epidermidis; experiment: In vitro minimum inhibitory concentration for Staphylococcus epidermidis ATCC 155-1; assay type: functional; how it was run: as §1
[13] = test system: Staphylococcus aureus; experiment: In vitro minimum inhibitory concentration for Staphylococcus aureus ATCC 25178; assay type: functional; how it was run: as §1
[14] = test system: Enterococcus faecalis; experiment: In vitro minimum inhibitory concentration for Streptococcus faecalis ATCC 10541; assay type: functional; how it was run: as §1
[15] = test system: Pseudomonas aeruginosa; experiment: In vitro minimum inhibitory concentration for Pseudomonas aeruginosa ATCC 10145; assay type: functional; how it was run: as §1
[16] = test system: Mus musculus; experiment: Evaluation of efficacy on systemic infections Escherichia coli HM-42, after oral administration in mice; assay type: functional
How it was run: (§2)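 Single oral dose given immediately after infection, one of four doses per group, chosen from in vitro activity. Survival scored after one week. ED50 (total mg/kg protecting 50%) interpolated from survival rates.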

[17] = test system: Mus musculus; experiment: Evaluation of efficacy on systemic infections Pseudomonas aeruginosa HS-116, after oral administration in mice; assay type: functional; how it was run: as §2
[18] = test system: Mus musculus; experiment: Evaluation of efficacy on systemic infections Staphylococcus aureus HS-93, after oral administration in mice; assay type: functional; how it was run: as §2

Row | Structure (SMILES) | pKa [1] | AUC [2] [ng·h/mL] | Log k' [3] | solubility [4] [µg/mL] | MIC [5] [µg/mL] | MIC [6] [µg/mL] | MIC [7] [µg/mL] | MIC [8] [µg/mL] | MIC [9] [µg/mL] | MIC [10] [µg/mL] | MIC [11] [µg/mL] | MIC [12] [µg/mL] | MIC [13] [µg/mL] | MIC [14] [µg/mL] | MIC [15] [µg/mL] | ED50 [16] [mg/kg] | ED50 [17] [mg/kg] | ED50 [18] [mg/kg]
1 | CC[N+](C)(C)C1CN(c2cc3c(cc2F)c(=O)c(C(=O)O)cn3C2CC2)C1 | 6.46 |  |  |  |  |  |  |  |  |  |  |  |  |  |  |  |  | 
2 | C[C@H]1N(c2cc3c(cc2F)c(=O)c(C(=O)O)cn3C2CC2)C[C@]1(C)N |  | 3800 | 0.1421 | 1.3 (≈ 3.76 µM) | 0.25 (≈ 0.724 µM) | 0.015 (≈ 0.0434 µM) | 0.06 (≈ 0.174 µM) | 0.015 (≈ 0.0434 µM) | 0.03 (≈ 0.0869 µM) | 0.06 (≈ 0.174 µM) | 0.25 (≈ 0.724 µM) | 0.12 (≈ 0.347 µM) | 0.25 (≈ 0.724 µM) | 2 (≈ 5.79 µM) | 2 (≈ 5.79 µM) |  |  | 
3 | C[C@H]1[C@H](N)CN1c1c(F)cc2c(=O)c3c(=O)[nH]sc3n(C3CC3)c2c1F |  |  | 0.1134 |  | 0.06 (≈ 0.159 µM) | 0.06 (≈ 0.159 µM) | 0.12 (≈ 0.317 µM) | 0.03 (≈ 0.0793 µM) | 0.03 (≈ 0.0793 µM) | 0.06 (≈ 0.159 µM) | 0.12 (≈ 0.317 µM) | 0.12 (≈ 0.317 µM) | 0.12 (≈ 0.317 µM) | 0.25 (≈ 0.661 µM) | 1 (≈ 2.64 µM) |  |  | 
4 | C[C@H]1[C@H](N)CN1c1cc2c(cc1F)c(=O)c1c(=O)[nH]sc1n2C1CC1 |  | 16200 | 0.065 |  | 0.06 (≈ 0.166 µM) | 0.015 (≈ 0.0416 µM) | 0.03 (≈ 0.0832 µM) | 0.015 (≈ 0.0416 µM) | 0.015 (≈ 0.0416 µM) | 0.03 (≈ 0.0832 µM) | 0.12 (≈ 0.333 µM) | 0.03 (≈ 0.0832 µM) | 0.06 (≈ 0.166 µM) | 0.25 (≈ 0.694 µM) | 0.25 (≈ 0.694 µM) |  |  | 
5 | CCn1cc(C(=O)O)c(=O)c2cc(F)c(N3C[C@@H](N)[C@@H]3C)nc21 |  |  | -0.1061 |  | 0.5 (≈ 1.56 µM) | 0.12 (≈ 0.375 µM) | 0.25 (≈ 0.78 µM) | 0.12 (≈ 0.375 µM) | 0.12 (≈ 0.375 µM) | 0.25 (≈ 0.78 µM) | 0.5 (≈ 1.56 µM) | 0.5 (≈ 1.56 µM) | 0.5 (≈ 1.56 µM) | 2 (≈ 6.24 µM) | 2 (≈ 6.24 µM) |  |  | 
6 | C[C@H]1[C@H](N)CN1c1cc2c(cc1F)c(=O)c(C(=O)O)cn2C(C)(C)C |  |  | 0.1399 |  | 0.25 (≈ 0.72 µM) | 0.06 (≈ 0.173 µM) | 0.25 (≈ 0.72 µM) | 0.12 (≈ 0.345 µM) | 0.015 (≈ 0.0432 µM) | 0.25 (≈ 0.72 µM) | 0.25 (≈ 0.72 µM) | 0.25 (≈ 0.72 µM) | 0.25 (≈ 0.72 µM) | 0.5 (≈ 1.44 µM) | 2 (≈ 5.76 µM) |  |  | 
7 | C[C@H]1[C@H](N)CN1c1c(F)cc2c(=O)c(C(=O)O)cn(-c3ccc(F)cc3)c2c1Cl |  |  | 0.2581 |  | 0.03 (≈ 0.0715 µM) | 0.03 (≈ 0.0715 µM) | 0.06 (≈ 0.143 µM) | 0.06 (≈ 0.143 µM) | 0.03 (≈ 0.0715 µM) | 0.06 (≈ 0.143 µM) | 0.25 (≈ 0.596 µM) | 0.06 (≈ 0.143 µM) | 0.03 (≈ 0.0715 µM) | 0.25 (≈ 0.596 µM) | 0.25 (≈ 0.596 µM) | 3.6 | 37.9 | 1.3
8 | C[C@H]1[C@H](N)CN1c1nc2c(cc1F)c(=O)c(C(=O)O)cn2C(C)(C)C |  | 16500 | 0.1644 |  | 0.12 (≈ 0.344 µM) | 0.015 (≈ 0.0431 µM) | 0.06 (≈ 0.172 µM) | 0.06 (≈ 0.172 µM) | 0.015 (≈ 0.0431 µM) | 0.12 (≈ 0.344 µM) | 0.25 (≈ 0.718 µM) | 0.12 (≈ 0.344 µM) | 0.12 (≈ 0.344 µM) | 1 (≈ 2.87 µM) | 2 (≈ 5.74 µM) |  |  | 
9 | C[C@H]1[C@H](N)CN1c1c(F)cc2c(=O)c(C(=O)O)cn(CCF)c2c1Cl |  |  | 0.0166 |  | 0.25 (≈ 0.672 µM) | 0.06 (≈ 0.161 µM) | 0.03 (≈ 0.0807 µM) | 0.03 (≈ 0.0807 µM) | 0.03 (≈ 0.0807 µM) | 0.03 (≈ 0.0807 µM) | 0.25 (≈ 0.672 µM) | 0.12 (≈ 0.323 µM) | 0.12 (≈ 0.323 µM) | 0.5 (≈ 1.34 µM) | 1 (≈ 2.69 µM) |  |  | 
10 | CCNC[C@H]1CN(c2c(F)cc3c(=O)c(C(=O)O)cn(C4CC4)c3c2F)[C@@H]1C |  | 11800 | 0.025 |  | 0.25 (≈ 0.639 µM) | 0.12 (≈ 0.307 µM) | 0.25 (≈ 0.639 µM) | 1 (≈ 2.55 µM) | 0.06 (≈ 0.153 µM) | 0.5 (≈ 1.28 µM) | 0.5 (≈ 1.28 µM) | 0.25 (≈ 0.639 µM) | 0.25 (≈ 0.639 µM) | 2 (≈ 5.11 µM) | 4 (≈ 10.2 µM) | 4.7 | 61 | 37.5
11 | CC1([N+](C)(C)C)CN(c2c(F)cc3c(=O)c(C(=O)O)cn(C4CC4)c3c2F)C1 | 6.03 |  |  |  |  |  |  |  |  |  |  |  |  |  |  |  |  | 
12 | C[C@H]1[C@H](N)CN1c1c(F)cc2c(=O)c(C(=O)O)cn3c2c1SCC3 |  |  | -0.1195 |  | 1 (≈ 2.86 µM) | 0.25 (≈ 0.716 µM) | 0.5 (≈ 1.43 µM) | 0.25 (≈ 0.716 µM) | 0.25 (≈ 0.716 µM) | 0.25 (≈ 0.716 µM) | 1 (≈ 2.86 µM) | 0.5 (≈ 1.43 µM) | 1 (≈ 2.86 µM) | 8 (≈ 22.9 µM) | 2 (≈ 5.72 µM) |  |  | 
